Rpn11 block: blocks the human proteasome subunit Rpn11; O00487; hit rate 0.59% among 360,000; calls only at 20 µM; AID 588493; human 26S proteasome, Ub4-pepOG fluorescence polarization; 20S core pre-blocked with epoxomicin;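 active = inhibition at 20 µM, scaled to each plate's controls, above about 33%, limit read from the data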
CSN deneddyl inh: blocks human CSN-mediated cullin deneddylation; Purified CSN, SCF-Nedd8-OG deneddylation, fluorescence polarization; inhibition, % at 12.5 µM; hit rate 0.38% among 360,000;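 active = pattern-corrected inhibition above about 35%, with an unprinted fluorescence ratio check between 0.5 and 1.5, limit read from the data, passing the limit was not always enough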;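 also: 0% = enzyme with substrate and 100% = substrate without enzyme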
Target sequence (Q92905 whole entry, looked up, one chain of several): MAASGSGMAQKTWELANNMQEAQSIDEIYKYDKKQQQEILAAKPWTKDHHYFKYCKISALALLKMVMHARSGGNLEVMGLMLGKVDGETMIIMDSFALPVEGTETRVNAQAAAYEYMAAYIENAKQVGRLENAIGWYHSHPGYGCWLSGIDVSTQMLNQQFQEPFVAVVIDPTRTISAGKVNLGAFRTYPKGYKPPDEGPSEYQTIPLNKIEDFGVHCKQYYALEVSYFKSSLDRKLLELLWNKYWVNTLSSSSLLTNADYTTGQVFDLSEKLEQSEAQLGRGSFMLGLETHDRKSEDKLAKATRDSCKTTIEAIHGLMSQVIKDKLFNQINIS
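Material: human Csn5 produced in HEK293T cells; Input: enzyme 0.24 nM; Reagent: SCFSkp2-Nedd8OG substrate at 10 nM final; Dosing: 12.5 µM compound; Incubation: 90 min reaction at room temperature; Detection: fluorescence polarization of the substrate; Evaluation: % inhibition of substrate cleavage by Csn5; Control set: substrate-only high control, full reaction low control.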
SUMO HTRF inh: blocks human SUMOylation mediated by UBC9. HTRF SUMOylation assay, SAE1/SAE2 + UBC9, in vitro. AID 2006. P63279. inhibition, % at 35 µM. hit rate 0.36% among 290,000; in the data active = inhibition above about 50%, passing the limit was not always enough
HNF4A DNA FP: change in binding of human HNF4 alpha to DNA; HNF4a-FITC DNA binding, fluorescence polarization, 1 h; activity change, % at 10 µM; hit rate 0.3% among 360,000; AID 1224865; in the data active = activity change above about 30%, passing the limit was not always enough
TPT1 inhibitor: inhibitors of Candida albicans tRNA 2'-phosphotransferase TPT1; recombinant caTPT1, FP RNA substrate dephosphorylation; inhibition, % at 5 µM; hit rate 0.81% among 300,000; AID 1962;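 active = inhibition above the mean of all tested compounds plus 3 SD, set per screening campaign, cut at about 24% in these data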;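 also: plate controls were DMSO alone for no effect and ferristatin control at 100 nM for full effect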
SENP1 FRET inh: inhibitors of human SENP1 SUMO protease catalytic domain; Q9P0U3; recombinant SENP1 catalytic domain, CyPet-SUMO1-YPet FRET cleavage; inhibition, % at 10 µM; hit rate 0.21% among 360,000; AID 624204;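 active = inhibition at least 30% at 10 µM, raw YFP signal under a set limit, fluorescence ratio 0.5 to 1.5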;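 also: 0% = enzyme with DMSO and 100% = no enzyme wells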
Target sequence (Q9P0U3 419-644 limits assumed): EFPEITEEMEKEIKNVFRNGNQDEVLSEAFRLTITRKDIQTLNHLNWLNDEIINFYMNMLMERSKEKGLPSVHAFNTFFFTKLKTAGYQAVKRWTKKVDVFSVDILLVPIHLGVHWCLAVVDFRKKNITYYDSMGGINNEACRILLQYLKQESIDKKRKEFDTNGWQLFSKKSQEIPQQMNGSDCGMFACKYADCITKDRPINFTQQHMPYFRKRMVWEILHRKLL
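Compound: 10 µM single point, 0.5% DMSO; Test system: hSENP1 catalytic domain, recombinant; Timing: 50 min reaction at room temperature; Technique: FRET, CFP and YFP emission; Control set: no-enzyme wells low, DMSO-plus-enzyme wells high control.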
TPT1 inh confirm: confirmation of Candida albicans TPT1 inhibitors; shares compounds with TPT1 inhibitor; recombinant caTPT1, fluorescence polarization, RNase T1 coupled; inhibition, % at 5 µM; hit rate 74% among 2,400; AID 2149;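 active = inhibition above the primary screen limit, the mean inhibition of all tested compounds plus 3 SD, cut at about 25% in these data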
RNase T1 counter: RNase T1 inhibition in TPT1 counter-screen; hit rate 83% among 2,400; shares compounds with TPT1 inhibitor; RNase T1 cleavage, fluorescence polarization, 1536-well; inhibition, % at 5 µM;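 active = inhibition above the solvent-only control well mean plus 3 SD, limit set per screening run, cut at about 23% in these data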;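 also: plate controls were DMSO wells with enzyme for no effect and wells without RNase T1 for full effect; inhibitors block cleavage so intact labeled substrate keeps polarization high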
Target sequence (P00651 whole entry, looked up): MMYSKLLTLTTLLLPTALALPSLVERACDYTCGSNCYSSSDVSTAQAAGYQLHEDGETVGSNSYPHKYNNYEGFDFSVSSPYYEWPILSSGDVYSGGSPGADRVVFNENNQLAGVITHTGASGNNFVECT
Rpn11 confirm: Rpn11 inhibition confirmation, single concentration. hit rate 29% among 1,900. purified human 26S proteasome, Ub4-pepOG fluorescence polarization; proteasome pretreated with epoxomicin. shares compounds with Rpn11 block. inhibition, % at 20 µM
MMP-2 counter: MMP-2 (human) inhibition counter-screen; shares compounds with Rpn11 block; recombinant MMP-2, FRET peptide cleavage fluorescence; inhibition, % at 20 µM; hit rate 4% among 1,900;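 also: human MMP-2 activated beforehand with APMA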
Thrombin FP: thrombin (bovine) inhibition counter-screen; shares compounds with Rpn11 block; bovine thrombin cleavage of Ub4-pepOG, fluorescence polarization; inhibition, % at 20 µM; hit rate 13% among 1,900; AID 602333;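 active = mean inhibition at least 40% at 20 µM, or signal 3 deviations below plate average, so some actives read negative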;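 also: plate controls were thrombin with DMSO for no effect and buffer wells lacking thrombin for full effect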
SENP1 inh conf: confirmation of human SENP1 SUMO protease inhibitors; shares compounds with SENP1 FRET inh; recombinant SENP1, CyPet-SUMO1-YPet FRET cleavage; inhibition, % at 10 µM; hit rate 34% among 520; in the data active = inhibition mostly above about 35%, no sharp cut-off; inactive = mostly below about 32%;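 also: 0% = enzyme with DMSO and 100% = no enzyme control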
SENP1 kin conf: confirmation of human SENP1 SUMO protease inhibitors, kinetic | shares compounds with SENP1 FRET inh | recombinant SENP1, CyPet-SUMO1-YPet FRET kinetic cleavage | inhibition, % at 10 µM | hit rate 26% among 520 | AID 651690; in the data active = inhibition mostly above about 32%, no sharp cut-off; inactive = mostly below about 29%;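 also: 0% = DMSO with enzyme and 100% = no enzyme substrate only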
HNF4a DNA conf: change in binding of human HNF4 alpha to DNA, retest | shares compounds with HNF4A DNA FP | HNF4A-FITC DNA binding, fluorescence polarization, 1 h | activity change, % at 12.5 µM | hit rate 99% among 210; call rule not given here
* hit, by the source's call; i = inactive; · = no result shown; + = active, no number. In the library only some 1.8% were active in any assay of this set; here they are far more common. Rule as the data show it, unless noted: active = inhibition above about 40%; inactive = the rest.

SMILES	Rpn11 block	CSN deneddyl inh	SUMO HTRF inh	HNF4A DNA FP	TPT1 inhibitor	SENP1 FRET inh	TPT1 inh confirm	RNase T1 counter	HNF4a DNA conf	others
COc1ccc2o/c(=N/NC(=O)c3cccs3)c(C(N)=O)cc2c1	+	17.9	-1.9	14.7	51.6*	-30.7	67.6*	78.7*	·	Rpn11 confirm=70.2*;MMP-2 counter=-28.4;Thrombin FP=43.1*
OCCCc1nc2n(n1)C(c1cccs1)C=C(c1ccccc1)N2 (stereo not given)	·	·	31.8	·	-48.8	·	·	·	·
O=c1c2ccccc2c(/C=N/c2nnc(Cc3ccccc3)s2)c(O)n1-c1ccc(Cl)cn1	·	41.4*	16.6	86.4*	25.1*	-23.9	153.8*	146.2*	94.8*
CC(C)OC(=O)c1cc(C(=O)c2cc(F)ccc2O)coc1=N	i	3.5	-2.7	5.0	0.5	-56.4	·	·	·
NC(=O)C1CCN(c2ccc3c(c2)S(=O)(=O)c2ccccc2C3=O)CC1	·	-2.0	·	47.2*	30.8*	-27.6	38.2*	47.7*	67.0*
COc1ccc(-c2nnc(C)c3nocc23)cc1	+	8.0	24.0	56.4*	67.3*	37.0*	60.1*	69.0*	63.1*	Rpn11 confirm=48.4*;MMP-2 counter=-5.4;Thrombin FP=40.0;SENP1 inh conf=22.7;SENP1 kin conf=20.9
O=C(Nc1csnn1)OCc1ccccc1	i	-2.6	·	1.2	·	0.4	·	·	·
CCN(CC)c1ccc(/C=C2\C(=O)N(c3nnc(C)c(=O)[nH]3)N=C2C)cc1	+	9.9	-28.3	-5.3	42.7*	1.1	·	·	·	Rpn11 confirm=48.5*;MMP-2 counter=-28.9;Thrombin FP=29.1
O=S(=O)(Nc1ccc(N2CCCCC2)cc1)c1cccs1	i	0.2	22.7	-0.9	0.5	1.1	·	·	·
CC(=O)Nc1ccc(C(=O)N2CCCCC2c2cc(C(=O)NCc3ccccc3)no2)cc1 (stereo not given)	i	1.3	·	0.1	·	0.8	·	·	·
COc1ccc(-c2cc3nc(C)c(CCC(=O)NCc4ccc(F)cc4)c(C)n3n2)c(OC)c1	i	5.2	18.3	0.6	0.0	0.6	·	·	·
COc1ccc(C(=O)/C=C/c2cn(CC(O)CN3CCOCC3)c3ccccc23)cc1 (stereo not given)	·	22.2	12.4	42.0*	51.5*	-25.1	44.8*	57.0*	75.4*
Cc1c(C(=O)O)cccc1-n1c(C)cc(/C=N/Nc2ccc([N+](=O)[O-])cn2)c1C	+	9.0	-6.7	5.8	27.8*	21.5	46.5*	56.9*	·	Rpn11 confirm=23.4;MMP-2 counter=-51.5;Thrombin FP=-3.5
CC1CCN(c2ccc3c(c2)S(=O)(=O)c2ccccc2C3=O)CC1	·	29.6	·	58.4*	65.2*	-28.2	79.7*	87.5*	71.5*
Cc1onc(-c2ccccc2)c1C(=O)Nc1sccc1C#N	·	11.8	-4.6	43.8*	83.3*	-13.2	90.8*	98.9*	65.1*
CCCCn1c(O)c(/C=C/C=C/C=Nc2ccccc2)sc1=S	+	24.1	28.1	51.2*	44.5*	3.6	19.9	28.5*	·	Rpn11 confirm=34.9;MMP-2 counter=19.2;Thrombin FP=37.4
CC1CCC2(CC1)NC(=O)N(CC(=O)Nc1ccc3[nH]c(=O)[nH]c3c1)C2=O (stereo not given)	i	-0.3	·	-1.6	1.1	-0.6	·	·	·
Nc1ccc(Nc2ccccc2N)cc1	+	7.8	-2.7	-28.1	25.0*	-22.6	26.5*	36.0*	·	Rpn11 confirm=0.5;MMP-2 counter=-16.0;Thrombin FP=-2.4
COc1ccc2c(/C=C/c3cc[n+](C)cc3)c[nH]c2c1	+	24.6	1.6	36.0*	43.0*	19.4	46.6*	59.4*	·	Rpn11 confirm=67.9*;MMP-2 counter=-38.4;Thrombin FP=71.8*
O=C(Nc1ccccc1)C1=C[C@@H](c2ccc(Br)cc2)C[C@@H](OCCCCO)O1	i	-3.7	-19.1	-0.7	-4.5	-0.6	·	·	·
CCSc1ccc([C@@H]2[C@@H]3C(=O)N(CC)C(=O)[C@@H]3[C@]3(C(=O)OC)CCCN23)cc1	i	-3.5	·	0.3	-0.8	-0.6	·	·	·
CC[n+]1c(/C=C/Nc2ccccc2)oc2ccc(OC)cc21	+	12.2	17.7	30.1	86.2*	-62.2	94.8*	100.6*	·	Rpn11 confirm=45.4*;MMP-2 counter=-26.1;Thrombin FP=32.4
Oc1ccc(/C=C/c2ccc3cccc(O)c3n2)cc1Br	·	33.3	6.4	43.8*	48.5*	-24.0	63.3*	69.6*	75.5*
N#CCc1nc2ccc(S(=O)(=O)N3CCOCC3)cc2s1	·	49.4*	24.3	51.8*	85.1*	-32.8	62.4*	76.2*	54.5*
CCOc1ccc(C(=O)Nc2cc(S(=O)(=O)Nc3ccccc3Cl)ccc2N2CCOCC2)cc1	i	-5.7	-10.1	0.1	0.4	3.4	·	·	·
SMILES	Rpn11 block	CSN deneddyl inh	SUMO HTRF inh	HNF4A DNA FP	TPT1 inhibitor	SENP1 FRET inh	TPT1 inh confirm	RNase T1 counter	HNF4a DNA conf	others
CC1CN(C(=O)Nc2ccc(F)cc2)C2(CCCCCC2)O1 (stereo not given)	i	6.5	9.4	1.3	-4.0	2.2	·	·	·
COc1ccc(C2NN=C(c3c[nH]c4ccccc34)C2O)cc1 (stereo not given)	+	25.5	14.7	57.1*	73.1*	-29.1	65.0*	77.8*	89.0*
CC1(c2cccc(Br)c2)NC(=O)N(CC(=O)NC2CCCCC2)C1=O (stereo not given)	i	0.7	·	-1.3	·	1.6	·	·	·
C=CCN1C(=O)CSC1=Nc1ccc(C(=O)O)cc1	i	0.5	-1.1	2.6	1.2	0.5	·	·	·
O=c1c2ccccc2nc(SCc2cc([N+](=O)[O-])cc3c2OCOC3)n1-c1ccccc1	i	-2.1	5.2	0.4	0.3	1.8	·	·	·
COCCn1c(SCc2nc3sc(C(=O)OC)c(C)c3c(=O)[nH]2)nc2ccccc21	+	14.5	8.7	16.9	25.9*	17.1	23.8	33.0*	·	Rpn11 confirm=20.2;MMP-2 counter=-44.7;Thrombin FP=18.9

Compound activity (PubChem BioAssay)
